Experiments:
[1] = system: HL cell lines, isolated MSC; experiment: Toxicity by mitochondrial potential; assay type: cell-based, human; conditions: for toxic effect (mitochondrial potential, JC-1): HL cell lines or isolated MSC, 2.5 up to 10 μM, 48, 72 and 96 h (not shown)
[2] = target: T1, MMP-2 (Homo sapiens, UniProt P08253); experiment: MMP inhibition assay; assay type: biochemical; conditions: read-out: MMP2 IC50; average of three determinations, SD <10%
T1 sequence (P08253 110-660): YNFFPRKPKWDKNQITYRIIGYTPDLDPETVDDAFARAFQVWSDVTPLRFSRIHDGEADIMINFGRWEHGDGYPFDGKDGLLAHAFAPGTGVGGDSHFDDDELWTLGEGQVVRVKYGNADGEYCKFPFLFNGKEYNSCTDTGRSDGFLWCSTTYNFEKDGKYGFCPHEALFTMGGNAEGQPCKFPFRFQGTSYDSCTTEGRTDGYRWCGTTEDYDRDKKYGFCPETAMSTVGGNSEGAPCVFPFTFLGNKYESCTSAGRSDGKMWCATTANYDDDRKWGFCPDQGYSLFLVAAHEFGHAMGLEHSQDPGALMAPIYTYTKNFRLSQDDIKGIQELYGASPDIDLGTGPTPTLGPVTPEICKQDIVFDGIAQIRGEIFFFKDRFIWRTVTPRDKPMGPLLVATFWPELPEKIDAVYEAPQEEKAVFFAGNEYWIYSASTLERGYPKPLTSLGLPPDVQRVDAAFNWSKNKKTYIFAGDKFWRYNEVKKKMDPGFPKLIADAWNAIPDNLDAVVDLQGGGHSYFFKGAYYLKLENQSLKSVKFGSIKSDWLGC
In short: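 Pro-MMP-2 was activated with APMA 2 mM, 1 h, 37°C. Enzyme (0.56 nM final) and test compound were incubated 3 h at 25°C in 50 mM Tris pH 7.5, 150 mM NaCl, 10 mM CaCl2, 0.05% Brij-35, 1% DMSO. Mca-Lys-Pro-Leu-Gly-Leu-Dap(Dnp)-Ala-Arg-NH2 at 2 µM final. Fluorescence (ex 325/em 400 nm) recorded every 15 s for 20 min, in duplicate. IC50 from vi/vo = 1/(1+[I]/IC50).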

[3] = target: MMP-9 (Homo sapiens, UniProt P14780); experiment: MMP inhibition assay; assay type: biochemical; conditions: read-out: MMP9 IC50; average of three determinations, SD <10%
MMP-9, sequence (P14780 107-707 limits assumed): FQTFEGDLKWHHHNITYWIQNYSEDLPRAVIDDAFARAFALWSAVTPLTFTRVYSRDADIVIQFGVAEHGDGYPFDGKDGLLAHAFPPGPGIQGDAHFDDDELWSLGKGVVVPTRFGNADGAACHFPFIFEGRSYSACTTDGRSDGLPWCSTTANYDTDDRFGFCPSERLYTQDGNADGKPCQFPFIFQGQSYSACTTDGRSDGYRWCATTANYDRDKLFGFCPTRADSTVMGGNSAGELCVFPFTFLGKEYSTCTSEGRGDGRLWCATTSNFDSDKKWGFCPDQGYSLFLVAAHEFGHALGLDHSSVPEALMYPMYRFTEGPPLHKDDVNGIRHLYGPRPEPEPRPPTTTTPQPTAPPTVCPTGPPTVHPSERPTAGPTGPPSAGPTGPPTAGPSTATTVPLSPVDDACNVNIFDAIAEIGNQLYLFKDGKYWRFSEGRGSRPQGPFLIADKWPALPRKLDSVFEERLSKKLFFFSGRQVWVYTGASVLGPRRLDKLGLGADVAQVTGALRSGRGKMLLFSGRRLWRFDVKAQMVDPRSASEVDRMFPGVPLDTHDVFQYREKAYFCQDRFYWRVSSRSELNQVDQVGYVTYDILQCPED
In short: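 APMA-activated MMP-9 (1 mM, 1 h, 37°C), 1.3 nM final, was preincubated with test compound 3 h at 25°C in 50 mM Tris pH 7.5, 150 mM NaCl, 10 mM CaCl2, 0.05% Brij-35, 1% DMSO. Fluorogenic substrate Mca-Lys-Pro-Leu-Gly-Leu-Dap(Dnp)-Ala-Arg-NH2 at 2 µM final. Cleavage monitored (ex 325/em 400 nm) every 15 s for 20 min, in duplicate. IC50 via vi/vo = 1/(1+[I]/IC50).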

[4] = target: T2, Recombinant human ADAM10 (Homo sapiens, UniProt O14672); experiment: In vitro enzymatic inhibition assay; assay type: biochemical; conditions: read-out: ADAM10 IC50; average of three determinations, SD <10%
T2 sequence (O14672 214-748): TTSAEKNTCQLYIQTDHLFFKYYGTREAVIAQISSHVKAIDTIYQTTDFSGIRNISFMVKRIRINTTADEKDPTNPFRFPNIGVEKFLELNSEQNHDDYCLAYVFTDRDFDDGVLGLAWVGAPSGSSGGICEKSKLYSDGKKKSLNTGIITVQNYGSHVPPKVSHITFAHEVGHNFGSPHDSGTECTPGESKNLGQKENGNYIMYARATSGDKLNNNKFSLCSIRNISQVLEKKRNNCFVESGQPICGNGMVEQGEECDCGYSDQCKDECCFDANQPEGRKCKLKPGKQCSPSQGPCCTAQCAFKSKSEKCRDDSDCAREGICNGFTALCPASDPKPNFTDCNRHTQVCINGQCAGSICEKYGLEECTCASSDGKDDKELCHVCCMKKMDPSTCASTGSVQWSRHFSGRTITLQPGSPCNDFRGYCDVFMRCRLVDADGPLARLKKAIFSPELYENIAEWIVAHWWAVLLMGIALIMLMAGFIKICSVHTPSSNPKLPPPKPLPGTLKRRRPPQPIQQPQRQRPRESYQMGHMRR

[5] = target: Recombinant human MMP-14 catalytic domain (Homo sapiens, UniProt P50281); experiment: MMP inhibition assay; assay type: biochemical; conditions: read-out: MMP14 IC50; average of three determinations, SD <10%
In short: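 Recombinant human MMP-14 catalytic domain (1.0 nM final) was preincubated 3 h at 25°C with test compound in 50 mM Tris pH 7.5, 150 mM NaCl, 10 mM CaCl2, 0.05% Brij-35, 1% DMSO. Substrate Mca-Lys-Pro-Leu-Gly-Leu-Dap(Dnp)-Ala-Arg-NH2 at 2 µM final. Fluorescence (ex 325/em 400 nm) read every 15 s for 20 min, in duplicate. IC50 from vi/vo = 1/(1+[I]/IC50).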

[6] = system: NK cell killing of HL cell lines (L428, L540, KMH2); assay type: cell-based, human; conditions: L428 and L540 treated 24 h at 10 μM, E:T 10:1
In short: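 NK cells purified to >96%, stimulated with 0.5 µg/mL PHA plus 10 ng/mL rIL-2, then cultured 15 d in RPMI1640 with 10% FCS and rIL-2; n = 6. Target HL cells were pre-exposed 24 h to medium, DMSO or test compound (10 µM). 4-h 51Cr release at E:T 10:1. Some effectors received anti-NKG2D mAb (5 µg/mL) or isotype control. Specific lysis = (experimental − spontaneous)/(maximum − spontaneous).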

IC50 [2] [nM]	IC50 [3] [nM]	IC50 [4] [nM]	IC50 [5] [µM]	SMILES	toxicity (JC1 staining) ([1]; HL cell lines, 100 μM as pervanadate, 40 min at 37°C (not shown))	toxic effect (mitochondrial potential, JC-1) [1]	increase of NK cell killing [6]
				[Na+].[Na+].[Na+].[O]=[V]([O-])([O-])[O-] [Na3VO4, sodium orthovanadate]	not toxic		
240	1630	150	19.5	NC(=O)NCCC[C@@H](NS(=O)(=O)c1ccc(OCc2cc(Br)cc(Br)c2)cc1)C(=O)NO [JG26]		did not exert any toxic effect	2–3 fold
				CNC(=O)[C@@H](NC(=O)[C@H](CCCc1ccccc1)[C@H](C)N(O)C=O)C(C)(C)C [GI254023X]		did not exert any toxic effect	2–3 fold

Source: publication PMC4910733 (Oncoimmunology, 2015)
